Laboratory results taken from ChEMBL document CHEMBL3232885, “Synthesis, characterization and pharmacological screening of some novel 5-imidazopyrazole incorporated polyhydroquinoline derivatives” (Eur J Med Chem, 2014).
Values after ≈ are worked out from the molar mass of the structure shown.

How the values were obtained:
Streptococcus pneumoniae = experiment: Antibacterial activity against Streptococcus pneumoniae MTCC 1936 assessed as growth inhibition after 24 to 48 hrs by broth microdilution method; format: functional
Procedure, shortened: (§1)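 Bacteria were grown in Mueller-Hinton broth with inoculum adjusted to 10⁸ CFU mL⁻¹ by turbidity. Compounds were serially diluted in 2% aqueous DMSO and incubated at 37 °C overnight. Growth was checked by subculture at 24 and 48 h. MIC was taken as the highest dilution with no turbidity after spot subculture.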

Bacillus subtilis = experiment: Antibacterial activity against Bacillus subtilis MTCC 441 assessed as growth inhibition after 24 to 48 hrs by broth microdilution method; format: functional; procedure, shortened: as §1
Clostridium tetani = experiment: Antibacterial activity against Clostridium tetani MTCC 449 assessed as growth inhibition after 24 to 48 hrs by broth microdilution method; format: functional
Escherichia coli = experiment: Antibacterial activity against Escherichia coli MTCC 443 assessed as growth inhibition after 24 to 48 hrs by broth microdilution method; format: functional; procedure, shortened: as §1
Salmonella typhi = experiment: Antibacterial activity against Salmonella typhi MTCC 98 assessed as growth inhibition after 24 to 48 hrs by broth microdilution method; format: functional, Salmonella enterica subsp. enterica serovar Typhi; details: Salmonella enterica
Vibrio cholerae = experiment: Antibacterial activity against Vibrio cholerae MTCC 3906 assessed as growth inhibition after 24 to 48 hrs by broth microdilution method; format: functional
Candida albicans = experiment: Antifungal activity against Candida albicans MTCC 227 assessed as growth inhibition after 24 to 48 hrs by broth microdilution method; format: functional
Procedure, shortened: (§2)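 Fungal nutrition used Sabouraud Dextrose broth with inoculum at 10⁸ CFU mL⁻¹ by turbidity. Serial compound dilutions were made in 2% DMSO in water. Growth was noted on subculture after 24 and 48 h. MIC was taken as the highest dilution preventing visible turbidity after spot subculture.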

Aspergillus fumigatus = experiment: Antifungal activity against Aspergillus fumigatus MTCC 3008 assessed as growth inhibition after 24 to 48 hrs by broth microdilution method; format: functional; procedure, shortened: as §2
[1] = system: Mycobacterium tuberculosis; experiment: Antitubercular activity against Mycobacterium tuberculosis H37Rv assessed as inhibition of colony formation at 250 ug/mL after 2 to 4 weeks by Lowensteine-Jensen method relative to control; format: functional
[2] = system: Mycobacterium tuberculosis; experiment: Antitubercular activity against Mycobacterium tuberculosis H37Rv assessed as inhibition of colony formation at 100 ug/mL after 2 to 4 weeks by Lowensteine-Jensen method relative to control; format: functional
Plasmodium falciparum = experiment: Antimalarial activity against chloroquine/quinine sensitive Plasmodium falciparum assessed as parasite growth inhibition after 48 hrs; format: functional, organism-based

SMILES | MIC (Streptococcus pneumoniae) [µg/mL] | MIC (Bacillus subtilis) [µg/mL] | MIC (Clostridium tetani) [µg/mL] | MIC (Escherichia coli) [µg/mL] | MIC (Salmonella typhi) [µg/mL] | MIC (Vibrio cholerae) [µg/mL] | MIC (Candida albicans) [µg/mL] | MIC (Aspergillus fumigatus) [µg/mL] | inhibition at 250 µg/mL [1] [%] | inhibition at 100 µg/mL [2] [%] | IC50 (Plasmodium falciparum) [µg/mL]
CCOC(=O)C1=C(N)N(c2ccc(C)cc2)C2=C(C(=O)CC(C)(C)C2)C1c1c(C)nn(-c2ccccc2)c1-n1ccnc1 (stereo not given) | 100 (≈ 173 µM) | 250 (≈ 434 µM) | 250 (≈ 434 µM) | 125 (≈ 217 µM) | 100 (≈ 173 µM) | 100 (≈ 173 µM) | 1000 (≈ 1730 µM) | > 1000 | 12 | 6 | 1.79 (≈ 3.1 µM)
O=C(N[C@H](CO)[C@H](O)c1ccc([N+](=O)[O-])cc1)C(Cl)Cl [CHLORAMPHENICOL] | 100 (≈ 309 µM) | 50 (≈ 155 µM) | 25 (≈ 77.4 µM) | 10 (≈ 30.9 µM) | 50 (≈ 155 µM) | 50 (≈ 155 µM) |  |  |  |  | 
CCOC(=O)C1=C(N)N(c2ccccc2)C2=C(C(=O)CC(C)(C)C2)C1c1c(C)nn(-c2ccccc2)c1-n1ccnc1 (stereo not given) | 500 (≈ 889 µM) | 250 (≈ 444 µM) | 200 (≈ 355 µM) | 250 (≈ 444 µM) | 200 (≈ 355 µM) | 125 (≈ 222 µM) | 250 (≈ 444 µM) | 500 (≈ 889 µM) | 45 | 37 | 1.47 (≈ 2.61 µM)
Cc1nn(-c2ccccc2)c(-n2ccnc2)c1C1C(C#N)=C(N)N(c2ccccc2O)C2=C1C(=O)CC(C)(C)C2 (stereo not given) | 125 (≈ 235 µM) | 100 (≈ 188 µM) | 200 (≈ 376 µM) | 250 (≈ 470 µM) | 250 (≈ 470 µM) | 125 (≈ 235 µM) | 1000 (≈ 1880 µM) | 500 (≈ 941 µM) | 45 | 38 | 0.71 (≈ 1.34 µM)
CO[C@H]1/C=C/O[C@@]2(C)Oc3c(C)c(O)c4c(O)c(c(/C=N/N5CCN(C)CC5)c(O)c4c3C2=O)NC(=O)/C(C)=C\C=C\[C@H](C)[C@H](O)[C@@H](C)[C@@H](O)[C@@H](C)[C@H](OC(C)=O)[C@@H]1C [RIFAMPIN] |  |  |  |  |  |  |  |  | 98 | 98 | 
CCOC(=O)C1=C(N)N(c2ccc(O)cc2)C2=C(C(=O)CCC2)C1c1c(C)nn(-c2ccccc2)c1-n1ccnc1 (stereo not given) | 250 (≈ 454 µM) | 200 (≈ 363 µM) | 200 (≈ 363 µM) | 62.5 (≈ 114 µM) | 200 (≈ 363 µM) | 200 (≈ 363 µM) | 500 (≈ 908 µM) | 500 (≈ 908 µM) | 41 | 37 | 0.067 (≈ 0.122 µM)
C=C[C@H]1CN2CC[C@H]1C[C@H]2[C@H](O)c1ccnc2ccc(OC)cc12 [QUININE] |  |  |  |  |  |  |  |  |  |  | 0.268 (≈ 0.826 µM)
COC1=CC(=O)C[C@@H](C)[C@]12Oc1c(Cl)c(OC)cc(OC)c1C2=O [GRISEOFULVIN] |  |  |  |  |  |  | 100 (≈ 283 µM) | 100 (≈ 283 µM) |  |  | 
CCOC(=O)C1=C(N)N(c2ccc(OC)cc2)C2=C(C(=O)CC(C)(C)C2)C1c1c(C)nn(-c2ccccc2)c1-n1ccnc1 (stereo not given) | 100 (≈ 169 µM) | 125 (≈ 211 µM) | 250 (≈ 422 µM) | 100 (≈ 169 µM) | 200 (≈ 337 µM) | 250 (≈ 422 µM) | 1000 (≈ 1690 µM) | 1000 (≈ 1690 µM) | 25 | 20 | 1.49 (≈ 2.51 µM)
Cc1nn(-c2ccccc2)c(-n2ccnc2)c1C1C(C(N)=O)=C(N)N(c2ccc(O)cc2)C2=C1C(=O)CC(C)(C)C2 (stereo not given) | 250 (≈ 455 µM) | 200 (≈ 364 µM) | 250 (≈ 455 µM) | 250 (≈ 455 µM) | 125 (≈ 227 µM) | 250 (≈ 455 µM) | 500 (≈ 910 µM) | 1000 (≈ 1820 µM) | 70 | 61 | 0.057 (≈ 0.104 µM)
CCOC(=O)C1=C(N)N(c2ccc(O)cc2)C2=C(C(=O)CC(C)(C)C2)C1c1c(C)nn(-c2ccccc2)c1-n1ccnc1 (stereo not given) | 250 (≈ 432 µM) | 62.5 (≈ 108 µM) | 200 (≈ 346 µM) | 200 (≈ 346 µM) | 200 (≈ 346 µM) | 200 (≈ 346 µM) | 500 (≈ 864 µM) | > 1000 | 20 | 12 | 0.096 (≈ 0.166 µM)
Cc1nn(-c2ccccc2)c(-n2ccnc2)c1C1C(C#N)=C(N)N(c2cccc(O)c2)C2=C1C(=O)CC(C)(C)C2 (stereo not given) | 200 (≈ 376 µM) | 500 (≈ 941 µM) | 200 (≈ 376 µM) | 200 (≈ 376 µM) | 250 (≈ 470 µM) | 62.5 (≈ 118 µM) | 1000 (≈ 1880 µM) | 500 (≈ 941 µM) | 38 | 34 | 0.034 (≈ 0.064 µM)
CC1(C)S[C@@H]2[C@H](NC(=O)[C@H](N)c3ccccc3)C(=O)N2[C@H]1C(=O)O [AMPICILLIN] | 100 (≈ 286 µM) | 100 (≈ 286 µM) | 100 (≈ 286 µM) | 10 (≈ 28.6 µM) | 10 (≈ 28.6 µM) | 50 (≈ 143 µM) |  |  |  |  | 
